Measured values taken from ChEMBL document CHEMBL1268974, “Synthesis and antitumour activity of glycyrrhetinic acid derivatives” (Bioorg Med Chem, 2010).
Activity calls are given as the source filed them. The rule behind the calls is not given here.

Assays:
[1] = test system: 8505C; test: Cytotoxicity against human 8505C cells after 96 hrs by SRB assay; assay type: functional, cell-based; conditions: Homo sapiens, 8505C, 96 h
[2] = Cytotoxicity against mouse NIH/3T3 cells after 96 hrs by SRB assay; assay type: cell-based; conditions: NIH3T3, 96 h
[3] = test system: A2780; test: Cytotoxicity against human A2780 cells after 96 hrs by SRB assay; assay type: functional, cell-based; conditions: Homo sapiens, A2780, 96 h
[4] = Cytotoxicity against human A253 cells after 96 hrs by SRB assay; assay type: functional, cell-based; conditions: Homo sapiens, A253, 96 h
[5] = test system: HCT-116; test: Cytotoxicity against human HCT116 cells after 96 hrs by SRB assay; assay type: functional, cell-based; conditions: HCT-116, 96 h
[6] = test system: HT-29; test: Cytotoxicity against human HT-29 cells after 96 hrs by SRB assay; assay type: functional, cell-based; conditions: HT-29, 96 h
[7] = test system: A-431; test: Cytotoxicity against human A431 cells after 96 hrs by SRB assay; assay type: functional, cell-based; conditions: A-431, 96 h
[8] = test system: SW480; test: Cytotoxicity against human SW480 cells after 96 hrs by SRB assay; assay type: functional, cell-based; conditions: SW480, 96 h
[9] = test system: HCT-8; test: Cytotoxicity against human HCT8 cells after 96 hrs by SRB assay; assay type: functional, cell-based; conditions: HCT-8, 96 h
[10] = Cytotoxicity against human Lipo cells after 96 hrs by SRB assay; assay type: functional, cell-based; conditions: Homo sapiens, Lipo, 96 h
[11] = test system: DLD-1; test: Cytotoxicity against human DLD1 cells after 96 hrs by SRB assay; assay type: functional, cell-based; conditions: Homo sapiens, DLD-1, 96 h
[12] = test system: SW-1736; test: Cytotoxicity against human SW1736 cells after 96 hrs by SRB assay; assay type: functional, cell-based; conditions: Homo sapiens, SW-1736, 96 h
[13] = test system: FaDu; test: Cytotoxicity against human FADU cells after 96 hrs by SRB assay; assay type: functional, cell-based
[14] = Cytotoxicity against human 518A2 cells after 96 hrs by SRB assay; assay type: functional, cell-based; conditions: 518A2, 96 h
[15] = test system: A549; test: Cytotoxicity against human A549 cells after 96 hrs by SRB assay; assay type: functional, cell-based; conditions: Homo sapiens, A549, 96 h
[16] = test system: MCF7; test: Cytotoxicity against human MCF7 cells after 96 hrs by SRB assay; assay type: functional, cell-based; conditions: Homo sapiens, MCF7, 96 h
[17] = test system: A2780 (Homo sapiens); test: Induction of apoptosis in human A2780 cells assessed as DNA ladder formation at IC90 concentration after 24 hrs by agarose gel electrophoresis
[18] = test system: A549; test: Induction of apoptosis in human A549 cells at IC90 concentration after 24 to 48 hrs using acridine orange/ethidium bromide dye by fluorescence microscopic analysis; assay type: functional, cell-based
Summary of the method: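 About 500,000 cells were seeded in flasks and grown for 24 h, then the medium was replaced with compound-containing medium. After 24–48 h, floating cells in the supernatant were pelleted, washed and resuspended in PBS, mixed with acridine orange/ethidium bromide and examined by fluorescence microscopy. Green nuclear fluorescence was scored as apoptotic and red nuclei as necrotic.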

| SMILES | IC50 [1] | IC50 [2] | IC50 [3] | IC50 [4] | IC50 [5] | IC50 [6] | IC50 [7] | IC50 [8] | IC50 [9] | IC50 [10] | IC50 [11] | IC50 [12] | IC50 [13] | IC50 [14] | IC50 [15] | IC50 [16] | Activity [17] | Activity [18] |
| --- | --- | --- | --- | --- | --- | --- | --- | --- | --- | --- | --- | --- | --- | --- | --- | --- | --- | --- |
| COC(=O)[C@@]1(C)CC[C@]2(C)CC[C@]3(C)C(=CC(=O)[C@@H]4[C@@]5(C)CC[C@H](O)C(C)(C)[C@@H]5CC[C@]43C)[C@@H]2C1 | 26.1 µM | 22.8 µM | 25.5 µM | 19.4 µM | 22.1 µM | 27.5 µM | 25.3 µM | 16.1 µM | 24.4 µM | 20.5 µM | 26.1 µM | 34.9 µM | 23.4 µM | 27.5 µM | 23.5 µM | 22.1 µM |  |  |
| COC(=O)[C@@]1(C)CC[C@]2(C)CC[C@]3(C)C(=CC(=O)[C@@H]4[C@@]5(C)CC[C@H](OC(=O)CCN)C(C)(C)[C@@H]5CC[C@]43C)[C@@H]2C1 |  |  |  |  |  |  |  |  |  |  |  |  |  |  |  |  | Active | Active |
| CC1(C)[C@@H](O)CC[C@]2(C)[C@H]3C(=O)C=C4[C@@H]5C[C@@](C)(C(=O)O)CC[C@]5(C)CC[C@@]4(C)[C@]3(C)CC[C@@H]12 [ENOXOLONE] | 86.5 µM | 18.5 µM | 74.6 µM | 80.8 µM | 78.8 µM | 80.1 µM | 79.6 µM | 86.8 µM | 78.9 µM | 81.4 µM | 81.2 µM | 76.9 µM | 84.5 µM | 83.9 µM | 82.8 µM | 84.7 µM |  | Active |
| CC(C)OC(=O)[C@@]1(C)CC[C@]2(C)CC[C@]3(C)C(=CC(=O)[C@@H]4[C@@]5(C)CC[C@H](O)C(C)(C)[C@@H]5CC[C@]43C)[C@@H]2C1 | 14.2 µM | 32.4 µM | 24.9 µM | 15.8 µM | 26.4 µM | 16 µM | 32 µM | 15.3 µM | 24.1 µM | 15.9 µM | 27.6 µM | 12.8 µM | 14.4 µM | 18.2 µM | 14.4 µM | 16 µM |  |  |
| CCOC(=O)[C@@]1(C)CC[C@]2(C)CC[C@]3(C)C(=CC(=O)[C@@H]4[C@@]5(C)CC[C@H](O)C(C)(C)[C@@H]5CC[C@]43C)[C@@H]2C1 | 24.6 µM | 23.7 µM | 27 µM | 25 µM | 21.6 µM | 22.1 µM | 23.4 µM | 19.1 µM | 43.4 µM | 27.7 µM | 28.1 µM | 13.4 µM | 23.8 µM | 25.2 µM | 22.7 µM | 18.6 µM |  |  |
| CC(C)OC(=O)[C@@]1(C)CC[C@]2(C)CC[C@]3(C)C(=CC(=O)[C@@H]4[C@@]5(C)CC[C@H](OC(=O)[C@@H](C)N)C(C)(C)[C@@H]5CC[C@]43C)[C@@H]2C1 | 3.51 µM |  | 1.7 µM | 3.5 µM | 4.82 µM | 3.47 µM | 3.11 µM | 3.47 µM | 3.32 µM | 4.73 µM | 5.67 µM | 3.46 µM | 5.48 µM | 5.48 µM | 3.17 µM | 3.52 µM |  | Active |
| CC1(C)[C@@H](O)CC[C@]2(C)[C@H]3C(=O)C=C4[C@@H]5C[C@@](C)(C(=O)OCc6ccccc6)CC[C@]5(C)CC[C@@]4(C)[C@]3(C)CC[C@@H]12 | 8.1 µM | 21 µM | 20.3 µM | 10.7 µM | 20.6 µM | 11.5 µM | 23.6 µM | 6.17 µM | 25.2 µM | 11.5 µM | 22.7 µM | 2.74 µM | 5.48 µM | 18.2 µM | 6.15 µM | 13.5 µM |  |  |
